Data from ChEMBL document CHEMBL1142628, “Antineoplastic agents 430. Isolation and structure of cribrostatins 3, 4, and 5 from the republic of maldives cribrochalina species” (2000).
In brackets after ≈: the same amount, converted by molar mass. Activity calls are given as the source filed them. The calls are words filed in the database; no cut-off is given here.

What was measured:
BXPC-3 = test: Growth inhibition of human BXPC3 cells; assay type: functional
OVCAR-3 = test: Growth inhibition of human OVCAR-3 cells; assay type: functional
How it was run: (§1)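 NCI 60-cell-line screen run by the standard NCI protocol. Each test agent ran in quadruplicate, with a top concentration of 10^-5 M and five log-spaced dilutions. GI50 values were averaged and reported as negative log GI50.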

SF-295 [1] = test: (§2) Growth inhibition of human SF295 cells; assay type: functional
How it was run: (§3)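 NCI human tumor cell line panel screen run to the standard NCI protocol. Each compound tested in quadruplicate with a top concentration of 10^-5 M and five log-spaced dilutions. GI50 values were averaged across replicates and reported as negative log GI50.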

NCI-H460 [2] = test: (§4) Growth inhibition of human NCI-H460 cells; assay type: functional; how it was run: as §1
KM-20L2 = test: Growth inhibition of human KM20L2 cells; assay type: functional
DU-145 = test: Growth inhibition of human DU145 cells; assay type: functional; how it was run: as §1
P388 = test: Growth inhibition of mouse P388 cells; assay type: functional; conditions: for EC50: read-out: ED50 (the source's name)
Candida albicans = test: Antifungal activity against Candida albicans ATCC 90028 at 100 ug/disk by disk diffusion method; assay type: functional, organism-based
Cryptococcus neoformans = test: Antifungal activity against Cryptococcus neoformans ATCC 90112 at 100 ug/disk by disk diffusion method; assay type: functional, organism-based
Micrococcus luteus [3] = test: Antibacterial activity against Micrococcus luteus Presque Isle 456 at 100 ug/disk by disk diffusion method; assay type: functional, organism-based
Staphylococcus aureus = test: Antibacterial activity against Staphylococcus aureus ATCC 29213 at 100 ug/disk by disk diffusion method; assay type: functional, organism-based
Enterococcus faecalis = test: Antibacterial activity against Enterococcus faecalis ATCC 29212 at 100 ug/disk by disk diffusion method; assay type: functional, organism-based
Bacillus subtilis = test: Antibacterial activity against Bacillus subtilis Presque Isle 620 at 100 ug/disk by disk diffusion method; assay type: functional, organism-based
Streptococcus pneumoniae = test: Antibacterial activity against Streptococcus pneumoniae ATCC 6303 at 100 ug/disk by disk diffusion method; assay type: functional, organism-based
[4] = system: Stenotrophomonas maltophilia; test: Antibacterial activity against Stenotrophomonas maltophilia ATCC 13637 at 100 ug/disk by disk diffusion method; assay type: functional, organism-based
Escherichia coli = test: Antibacterial activity against Escherichia coli ATCC 25922 at 100 ug/disk by disk diffusion method; assay type: functional, organism-based
Enterobacter cloacae = test: Antibacterial activity against Enterobacter cloacae ATCC 13047 at 100 ug/disk by disk diffusion method; assay type: functional, organism-based
Neisseria gonorrhoeae [5] = test: Antibacterial activity against Neisseria gonorrhoeae ATCC 49226 by disk diffusion method; assay type: functional
Neisseria gonorrhoeae [6] = test: Antibacterial activity against penicillin-resistant Neisseria gonorrhoeae isolate by disk diffusion method; assay type: functional
CCRF-CEM = test: Growth inhibition of human CCRF-CEM cells; assay type: functional; how it was run: as §1
[7] = Growth inhibition of human HL60(TB) cells; assay type: functional, HL-60(TB); conditions: HL-60
How it was run: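 NCI human tumour cell-line panel screen run by the standard NCI protocol. Each compound was tested in quadruplicate, with an upper concentration limit of 10^-5 M and five log-spaced dilutions. GI50 values were averaged and reported as negative log GI50.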

K562 = test: Growth inhibition of human K562 cells; assay type: functional; how it was run: as §1
MOLT-4 = test: Growth inhibition of human MOLT4 cells; assay type: functional; how it was run: as §1
RPMI-8226 = test: Growth inhibition of human RPMI8226 cells; assay type: functional; how it was run: as §1
SR = test: Growth inhibition of human SR cells; assay type: functional; how it was run: as §3
A549 = test: Growth inhibition of human A549/ATCC cells; assay type: functional; how it was run: as §1
HOP-62 = test: Growth inhibition of human HOP62 cells; assay type: functional; how it was run: as §1
HOP-92 = test: Growth inhibition of human HOP92 cells; assay type: functional; how it was run: as §1
NCI-H226 = test: Growth inhibition of human NCI-H226 cells; assay type: functional; how it was run: as §1
NCI-H460 [8] = test: as §4; assay type: functional; how it was run: as §1; remark: listed apart in the source
NCI-H522 = test: Growth inhibition of human NCI-H522 cells; assay type: functional; how it was run: as §1
COLO 205 = test: Growth inhibition of human COLO205 cells; assay type: functional; how it was run: as §1
KM12 = test: Growth inhibition of human KM12 cells; assay type: functional; how it was run: as §1
SW-620 = test: Growth inhibition of human SW620 cells; assay type: functional; how it was run: as §3
SNB-75 = test: Growth inhibition of human SNB75 cells; assay type: functional; how it was run: as §3
U-251 = test: Growth inhibition of human U251 cells; assay type: functional; how it was run: as §3
LOX IMVI = test: Growth inhibition of human LOX IMVI cells; assay type: functional; how it was run: as §1
Malme-3M = test: Growth inhibition of human MALME-3M cells; assay type: functional; how it was run: as §1
SK-MEL-5 = test: Growth inhibition of human SK-MEL-5 cells; assay type: functional; how it was run: as §3
UACC-62 = test: Growth inhibition of human UACC62 cells; assay type: functional; how it was run: as §3
OVCAR-4 = test: Growth inhibition of human OVCAR4 cells; assay type: functional; how it was run: as §1
OVCAR-8 = test: Growth inhibition of human OVCAR8 cells; assay type: functional; how it was run: as §1
786-0 = test: Growth inhibition of human 786-0 cells; assay type: functional; how it was run: as §1
ACHN = test: Growth inhibition of human ACHN cells; assay type: functional; how it was run: as §1
RXF 393 = test: Growth inhibition of human RXF393 cells; assay type: functional; how it was run: as §3
SN12C = test: Growth inhibition of human SN12C cells; assay type: functional; how it was run: as §3
PC-3 = test: Growth inhibition of human PC3 cells; assay type: functional; how it was run: as §1
MCF7 [9] = test: Growth inhibition of human MCF7 cells; assay type: functional; how it was run: as §1
MCF7 [10] = test: Growth inhibition of human adriamycin-resistant MCF7 cells; assay type: functional; how it was run: as §3
MDA-MB-231 = test: Growth inhibition of human MDA-MB-231/ATCC cells; assay type: functional; how it was run: as §1
Hs-578T = test: Growth inhibition of human HS578T cells; assay type: functional; how it was run: as §1
MDA-MB-435 = test: Growth inhibition of human MDA-MB-435 cells; assay type: functional; how it was run: as §1
MDA-N = test: Growth inhibition of human MDA-N cells; assay type: functional; how it was run: as §1
T47D = test: Growth inhibition of human T47D cells; assay type: functional; how it was run: as §3
SF-268 = test: Growth inhibition of human SF268 cells; assay type: functional; how it was run: as §3
SF-295 [11] = test: as §2; assay type: functional; how it was run: as §3; remark: listed apart in the source
SF-539 = test: Growth inhibition of human SF539 cells; assay type: functional; how it was run: as §3
Micrococcus luteus [12] = test: Antibacterial activity against Micrococcus luteus Presque Isle 456 by disk diffusion method; assay type: functional

C/C=C(/C)C(=O)OCc1nccc2c1C(=O)C(N)=C(C)C2=O [CRIBROSTATIN 3]
GI50 (BXPC-3): > 1 µg/mL
GI50 (OVCAR-3): 0.77 µg/mL (≈ 2.56 µM)
GI50 (SF-295 [1]): > 1 µg/mL
GI50 (NCI-H460 [2]): > 1 µg/mL
GI50 (KM-20L2): > 1 µg/mL
GI50 (DU-145): > 1 µg/mL
GI50 (P388): 2.49 µg/mL (≈ 8.29 µM)
EC50 (P388): 2.5 µg/mL (≈ 8.32 µM)
Activity (Candida albicans): inactive
Activity (Cryptococcus neoformans): inactive
Activity (Micrococcus luteus [3]): inactive
Activity (Staphylococcus aureus): inactive
Activity (Enterococcus faecalis): inactive
Activity (Bacillus subtilis): inactive
Activity (Streptococcus pneumoniae): inactive
Activity [4]: inactive
Activity (Escherichia coli): inactive
Activity (Enterobacter cloacae): inactive
MIC (Neisseria gonorrhoeae [5]): 0.0975 µg/disc
MIC (Neisseria gonorrhoeae [6]): 0.39 µg/disc
GI50 (CCRF-CEM): 4.27 µM
GI50 [7]: 3.09 µM
GI50 (K562): 7.41 µM
GI50 (MOLT-4): 4.9 µM
GI50 (RPMI-8226): 8.51 µM
GI50 (SR): 3.39 µM
GI50 (A549): 3.47 µM
GI50 (HOP-62): 5.37 µM
GI50 (HOP-92): 9.55 µM
GI50 (NCI-H226): 7.08 µM
GI50 (NCI-H460 [8]): 3.02 µM
GI50 (NCI-H522): 3.89 µM
GI50 (COLO 205): 5.89 µM
GI50 (KM12): 4.9 µM
GI50 (SW-620): 3.63 µM
GI50 (SNB-75): 4.79 µM
GI50 (U-251): 3.24 µM
GI50 (LOX IMVI): 4.07 µM
GI50 (Malme-3M): 0.617 µM
GI50 (SK-MEL-5): 1.1 µM
GI50 (UACC-62): 2.51 µM
GI50 (OVCAR-4): 5.25 µM
GI50 (OVCAR-8): 8.71 µM
GI50 (786-0): 5.89 µM
GI50 (ACHN): 9.55 µM
GI50 (RXF 393): 4.9 µM
GI50 (SN12C): 6.17 µM
GI50 (PC-3): 2 µM
GI50 (MCF7 [9]): 4.68 µM
GI50 (MCF7 [10]): 4.57 µM
GI50 (MDA-MB-231): 8.71 µM
GI50 (Hs-578T): 6.31 µM
GI50 (MDA-MB-435): 1.82 µM
GI50 (MDA-N): 1.91 µM
GI50 (T47D): 6.46 µM
GI50 (SF-268): 6.31 µM
GI50 (SF-295 [11]): 3.63 µM
GI50 (SF-539): 4.79 µM

C/C=C(/C)C(=O)OCc1nccc2c1C(=O)C(NC)=C(C)C2=O [CRIBROSTATIN 4]
GI50 (BXPC-3): 0.29 µg/mL (≈ 0.923 µM)
GI50 (OVCAR-3): 0.18 µg/mL (≈ 0.573 µM)
GI50 (SF-295 [1]): 0.36 µg/mL (≈ 1.15 µM)
GI50 (NCI-H460 [2]): 0.22 µg/mL (≈ 0.7 µM)
GI50 (KM-20L2): 0.14 µg/mL (≈ 0.445 µM)
GI50 (DU-145): 0.3 µg/mL (≈ 0.954 µM)
GI50 (P388): 0.045 µg/mL (≈ 0.143 µM)
EC50 (P388): 0.045 µg/mL (≈ 0.143 µM)
Activity (Candida albicans): inactive
Activity (Cryptococcus neoformans): inactive
MIC (Micrococcus luteus [12]): 50 µg/disc
Activity (Staphylococcus aureus): inactive
Activity (Enterococcus faecalis): inactive
Activity (Bacillus subtilis): inactive
Activity (Streptococcus pneumoniae): inactive
Activity [4]: inactive
Activity (Escherichia coli): inactive
MIC (Neisseria gonorrhoeae [5]): 6.25 µg/disc
